We go through 14 molecules from PubChem BioAssay.

Experiment [1] in a line: Her2 expression decrease, cell viability multiplex – SKBR3 breast tumor cells, AlphaScreen, ATP viability, primary screen (AID 461;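 active means Her2 level under about 52% in both replicate screens, with viability over 70% of control, limit read from the data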;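 on Her2 level: lower value means less Her2 protein in the cells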;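 on viability: percent of carrier control wells set as 100% viability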). As to conditions: SKBR3 Her2 protein level, 18-24 h, measured here: SKBR3 viability, ATP luminescence, at 10 µM.
Experiment [2] concerns the target Receptor tyrosine-protein kinase erbB-2 (Homo sapiens) (UniProt P04626). Described as above. As to conditions: 18-24 h, at 10 µM, stronger effect = lower value.
Experiment [3] in a line: reduced viability of SK-BR-3 breast cancer cells – cell-based, 24 h, human, pilot screen (AID 572).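 Further: compound exposure lasted between 18 and 24 h rather than exactly 24 h; 100% = carrier-treated control wells.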 Conditions: SK-BR-3 viability, CellTiter-Glo luminescence, at 10 µM, stronger effect = lower value.
Experiment [4] is described as follows: HUVEC growth inhibition – cell-based, human, primary screen (AID 575;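 active means viability at or below 30% in both replicate assays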;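 further: 100% = median of untreated cell wells with 0.1% DMSO on each plate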). As to conditions: HUVEC proliferation, CellTiter-Glo luminescence, 72 h; at 10 µM; stronger effect = lower value. An outline of the steps: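 system = HUVEC primary cells | amount = 1250 cells/well | buffer or medium = supplemented EBM, 2% fetal bovine serum | dosing = single-point 10 µM, DMSO 0.1% final | times = 72 h compound incubation | detection = CTG luminescence | read-out = % viability relative to median vehicle-well signal on each plate | control set = vehicle and MePR control wells | format = collagen-coated 384-well format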
In general terms: In ATP-based viability assays light output follows the ATP content of the culture.

A short description of experiment [5]: H69AR cell proliferation blockers – human, duplicate replicates, primary screen (AID 580;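 active means viability at or under a set limit in both replicates, limit being median viability minus 3 SD, cut at about 48% in these data, passing the limit was not always enough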;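 further: 100% = mean luminescence of untreated wells and 0% = no signal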). As to conditions: H69AR lung tumor cells viability, ATP luminescence, 72 h; at 10 µM; stronger effect = lower value.
The nature of experiment [6]: MRP1 drug-resistance reversers in H69AR cells – cell-based, doxorubicin co-treatment, pilot screen (AID 601;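 active means viability loss from added drug above about 55%, and viability with drug at most 40%, in both replicates, limit read from the data, passing the limit was not always enough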). As to conditions: CellTiter-Glo, 72 h, at 10 µM; for differential viability (reversal): stronger effect = higher value.
A short description of experiment [7]: yeast transport mutant growth inhibition pilot in 384-well plates, post-Golgi transport modulator project (AID 636; in the data active means inhibition above about 31%). Conditions: absorbance 615 nm, about 18 h, stronger effect = higher value.
Experiment [8] is described as follows: growth suppression of yeast trafficking mutant, preliminary HTS, modulators of trafficking downstream of Golgi apparatus project, 1536-format plate, OD 615 nm (AID 637; in the data active means inhibition above about 30%). As to conditions: yeast transport mutant growth, absorbance 615 nm, 18 h; stronger effect = higher value.
Setting [9] is: H69AR cells + 2 uM doxorubicin, measured here: viability with 2 uM doxorubicin, stronger effect = lower value.
Setting [10] is: H69AR cells, compound alone cytotoxicity.

Structures are written as SMILES. Active and inactive are the calls of the source.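 How the source made its calls, unless noted: active means viability at or below 10% of carrier control in both of two separate runs; inconclusive means viability at or below 10% in only one of the two runs; inactive means the rest.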

Sequence of Receptor tyrosine-protein kinase erbB-2 (Homo sapiens) (P04626 whole entry, looked up): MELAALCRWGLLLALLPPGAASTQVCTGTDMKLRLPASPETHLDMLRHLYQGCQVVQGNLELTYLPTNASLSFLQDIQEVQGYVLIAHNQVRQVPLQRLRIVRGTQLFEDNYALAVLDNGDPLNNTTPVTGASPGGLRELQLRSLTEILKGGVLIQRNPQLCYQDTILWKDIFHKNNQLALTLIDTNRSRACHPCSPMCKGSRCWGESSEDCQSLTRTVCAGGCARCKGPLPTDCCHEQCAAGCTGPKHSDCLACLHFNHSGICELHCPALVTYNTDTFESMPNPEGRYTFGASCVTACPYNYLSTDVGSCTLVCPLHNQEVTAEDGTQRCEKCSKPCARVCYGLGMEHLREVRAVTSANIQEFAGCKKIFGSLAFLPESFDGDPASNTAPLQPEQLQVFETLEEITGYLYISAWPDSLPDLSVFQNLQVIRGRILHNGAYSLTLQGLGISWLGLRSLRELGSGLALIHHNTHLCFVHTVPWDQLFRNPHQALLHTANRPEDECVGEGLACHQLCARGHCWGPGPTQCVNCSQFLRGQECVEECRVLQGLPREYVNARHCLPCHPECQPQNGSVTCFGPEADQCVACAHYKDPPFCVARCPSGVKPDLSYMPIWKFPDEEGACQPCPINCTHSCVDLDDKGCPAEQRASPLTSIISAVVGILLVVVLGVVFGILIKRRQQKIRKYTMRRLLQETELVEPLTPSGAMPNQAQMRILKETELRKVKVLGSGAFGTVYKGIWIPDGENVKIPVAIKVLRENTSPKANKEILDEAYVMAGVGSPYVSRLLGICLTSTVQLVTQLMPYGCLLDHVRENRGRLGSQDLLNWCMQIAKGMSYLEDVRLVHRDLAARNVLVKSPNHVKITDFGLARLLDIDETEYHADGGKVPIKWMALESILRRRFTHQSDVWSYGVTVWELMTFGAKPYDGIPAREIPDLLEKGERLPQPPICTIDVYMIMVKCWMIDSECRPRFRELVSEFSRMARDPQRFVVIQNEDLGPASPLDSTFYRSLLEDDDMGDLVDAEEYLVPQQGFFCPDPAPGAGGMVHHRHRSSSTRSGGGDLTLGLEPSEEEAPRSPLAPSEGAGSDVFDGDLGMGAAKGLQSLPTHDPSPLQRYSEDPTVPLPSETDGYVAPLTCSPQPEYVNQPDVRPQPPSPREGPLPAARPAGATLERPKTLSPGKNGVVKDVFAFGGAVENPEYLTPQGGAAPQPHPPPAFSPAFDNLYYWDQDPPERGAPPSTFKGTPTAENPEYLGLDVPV

By viability is commonly meant a read-out of living cells in per cent, often relative to untreated cells. As a reminder, the inhibition is the change of the read-out against control, counted positive when it falls. Regarding `Cc1ccc(CN2C(=O)CCC2C(=O)NCCCN2CCC(C)CC2)cc1` (stereo not given), the viability in experiment [1] is 98.5%; in experiment [3], 98.5% (inactive); in experiment [4] it was 93.7% (inactive); in experiment [5], 103% (inactive); in experiment [6] (setting [9]), 101%; in experiment [6] (setting [10]), 103%. For the same molecule, in experiment [2], the Her2 level was 88.5% (inactive). Further, in experiment [6] (H69AR cells + 2 uM doxorubicin), the differential viability (reversal) was 2.18% (inactive). Also, the figures for the inhibition in experiment [7] and in experiment [8] were -5.73% (inactive) and 6.89% (inactive), respectively.

On to `CCCCn1c(SCC(=O)N2CC(=O)Nc3ccccc32)nnc1-c1ccoc1C`, for which the viability in experiment [1] was 86.5%; in experiment [3], 86.5% (inactive); in experiment [4], 97.5% (inactive); in experiment [5], 96.7% (inactive); in experiment [6] (setting [9]) it was 91.8%; in experiment [6] (setting [10]) it was 96.7%. In addition, the Her2 level in experiment [2] was 85.5% (inactive). Besides, the differential viability (reversal) in experiment [6] (H69AR cells + 2 uM doxorubicin) was 4.84% (inactive). Besides, the results for the inhibition in experiment [7] and in experiment [8] were 2.67% (inactive) and -8.55% (inactive), respectively.

For `CCOC(=O)c1[nH]c2ccc(C)cc2c1N=C(C)N(C)C`, the viability in experiment [1] was 100%; in experiment [3], 100% (inactive); in experiment [4], 96.5% (inactive); in experiment [5], 97.7% (inactive); in experiment [6] (setting [9]), 91.4%; in experiment [6] (setting [10]), 97.7%. The Her2 level in experiment [2] was 89% (inactive). Further, in experiment [6] (H69AR cells + 2 uM doxorubicin), the differential viability (reversal) is 6.32% (inactive). Besides, the inhibition was -0.66% (inactive) in experiment [7] and -5.32% (inactive) in experiment [8].

For the molecule `CCCCc1c(O)nc(SCC(=O)c2ccccc2)[nH]c1=O`, the viability in experiment [1] is 105%; in experiment [3] it was 105% (inactive); in experiment [4], 89% (inactive); in experiment [5] it was 104% (inactive); in experiment [6] (setting [9]), 83%; in experiment [6] (setting [10]), 104%. The Her2 level in experiment [2] was 102% (inactive). In experiment [6] (H69AR cells + 2 uM doxorubicin), the differential viability (reversal) was 21.1% (inactive). The inhibition in experiment [7] was -4.87% (inactive); in experiment [8], 11.8% (inactive).

Consider `CCc1[nH]nc2c1C(c1ccncc1)C(C#N)=C(N)O2` (stereo not given), for which the viability in experiment [1] is 108%; in experiment [3], 108% (inactive); in experiment [4] it was 106% (inactive); in experiment [5], 95.9% (inactive); in experiment [6] (setting [9]), 99.8%; in experiment [6] (setting [10]), 95.9%. Also, the Her2 level in experiment [2] is 112% (inactive). The differential viability (reversal) in experiment [6] (H69AR cells + 2 uM doxorubicin) was -3.88% (inactive). Also, the inhibition in experiment [7] is -4.46% (inactive); in experiment [8], -4.92% (inactive).

Consider `COC(=O)c1c(N)n(-c2cc(OC)cc(OC)c2)c2nc3ccccc3nc12`, for which the viability in experiment [1] was 85.5%; in experiment [3], 85.5% (inactive); in experiment [4], 61.7% (inactive); in experiment [5] it was 101% (inactive); in experiment [6] (setting [9]), 90.5%; in experiment [6] (setting [10]), 101%. The Her2 level in experiment [2] was 93% (inactive). Besides, the differential viability (reversal) in experiment [6] (H69AR cells + 2 uM doxorubicin) was 10.6% (inactive). Moreover, the inhibition in experiment [7] is -6.35% (inactive); in experiment [8] it was 3.83% (inactive).

On to `Cc1ccc2cc(C#N)c(NCCCNC(=O)C3CCCO3)nc2c1` (stereo not given), for which the viability was 106% in experiment [1]; 106% (inactive) in experiment [3]; 104% (inactive) in experiment [4]; 99% (inactive) in experiment [5]; 86.4% in experiment [6] (setting [9]); 99% in experiment [6] (setting [10]). In addition, in experiment [2], the Her2 level is 73% (inactive). In experiment [6] (H69AR cells + 2 uM doxorubicin), the differential viability (reversal) is 12.6% (inactive). The inhibition in experiment [7] was -6.71% (inactive); in experiment [8], 6.19% (inactive).

Regarding `CSc1ccc(-c2nc(CSCC(=O)N3CCOCC3)c(C)o2)cc1`, the viability was 102% in experiment [1]; 102% (inactive) in experiment [3]; 85.2% (inactive) in experiment [4]; 103% (inactive) in experiment [5]; 97.1% in experiment [6] (setting [9]); 103% in experiment [6] (setting [10]). Further, the Her2 level in experiment [2] is 91% (inactive). For the same molecule, the differential viability (reversal) in experiment [6] (H69AR cells + 2 uM doxorubicin) is 6.36% (inactive). Also, the inhibition in experiment [7] is -0.67% (inactive); in experiment [8], -2.26% (inactive).

As to `CN1CCc2nc(SCC(=O)Nc3ccc(F)cc3)c(C#N)cc2C1`, the viability was 90.5% in experiment [1]; 90.5% (inactive) in experiment [3]; 94.2% (inactive) in experiment [4]; 97% (inactive) in experiment [5]; 101% in experiment [6] (setting [9]); 97% in experiment [6] (setting [10]). Moreover, the Her2 level in experiment [2] is 91.5% (inactive). For the same molecule, in experiment [6] (H69AR cells + 2 uM doxorubicin), the differential viability (reversal) is -4.23% (inactive). Also, the figures for the inhibition in experiment [7] and in experiment [8] were -5.33% (inactive) and 4.1% (inactive), respectively.

Regarding `CCOC(=O)Cn1nc(-c2ccc(C)cc2)ccc1=O`, the viability is 99% in experiment [1]; 99% (inactive) in experiment [3]; 94.1% (inactive) in experiment [4]; 100% (inactive) in experiment [5]; 84.6% in experiment [6] (setting [9]); 100% in experiment [6] (setting [10]). Besides, the Her2 level in experiment [2] was 115% (inactive). The differential viability (reversal) in experiment [6] (H69AR cells + 2 uM doxorubicin) was 15.4% (inactive). The figures for the inhibition in experiment [7] and in experiment [8] were -5.32% (inactive) and 7.21% (inactive), respectively.

As to `CCn1nc(C)c(NC(=O)c2cc(Br)ccc2Cl)c1C`, the viability in experiment [1] was 84.5%; in experiment [3], 84.5% (inactive); in experiment [4] it was 88.5% (inactive); in experiment [5] it was 94% (inactive); in experiment [6] (setting [9]), 79.7%; in experiment [6] (setting [10]), 94%. Further, the Her2 level in experiment [2] is 78% (inactive). Besides, in experiment [6] (H69AR cells + 2 uM doxorubicin), the differential viability (reversal) is 14.3% (inactive). The inhibition in experiment [7] was -4.42% (inactive); in experiment [8] it was 3.44% (inactive).

Take `Cc1ccc(NC(=O)CCC(=O)OCC(F)(F)C(F)F)cc1`: the viability in experiment [1] was 98%; in experiment [3], 98% (inactive); in experiment [4], 117% (inactive); in experiment [5], 103% (inactive); in experiment [6] (setting [9]) it was 104%; in experiment [6] (setting [10]), 103%. For the same molecule, in experiment [2], the Her2 level is 106% (inactive). Moreover, the differential viability (reversal) in experiment [6] (H69AR cells + 2 uM doxorubicin) is -1.04% (inactive). Moreover, the inhibition in experiment [7] was -0.65% (inactive); in experiment [8] it was -7.67% (inactive).

For the molecule `CCOC(=O)CSc1nnc(-c2ccccc2OC)o1`, the viability in experiment [1] is 116%; in experiment [3], 116% (inactive); in experiment [4] it was 80.2% (inactive); in experiment [5], 94.8% (inactive); in experiment [6] (setting [9]) it was 106%; in experiment [6] (setting [10]), 94.8%. The Her2 level in experiment [2] was 96% (inactive). Also, the differential viability (reversal) in experiment [6] (H69AR cells + 2 uM doxorubicin) was -11% (inactive). The inhibition was -6.44% (inactive) in experiment [7] and -6.51% (inactive) in experiment [8].

In the case of `CN(C)c1ccc(/C(=N\O)c2ccccc2)cc1`, the viability is 98.5% in experiment [1]; 98.5% (inactive) in experiment [3]; 93.9% (inactive) in experiment [4]; 92.8% (inactive) in experiment [5]; 90.3% in experiment [6] (setting [9]); 92.8% in experiment [6] (setting [10]). For the same molecule, the Her2 level in experiment [2] was 114% (inactive). Moreover, the differential viability (reversal) in experiment [6] (H69AR cells + 2 uM doxorubicin) was 2.59% (inactive). The inhibition in experiment [7] was 0.13% (inactive); in experiment [8], -13.5% (inactive).
